# Measurements taken from ChEMBL document CHEMBL3244183, “Synthesis and antibacterial activity of isomeric 6- and 7-acetyl-3-methyl-2- quinoxalinecarbozamide 1,4-dioxides” (1978).
# What was measured:
# Format in all cases: functional
# [1] = tested on: Escherichia coli; assay: Antimicrobial activity against Escherichia coli infected in mouse compound administered orally at 0.5 hr, 4 hrs and 24 hrs post infection; conditions: po, read-out: PD50
# In short: (§1)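 Male and female mice, 11–13 g. Acute systemic infection by intraperitoneal inoculation of 1–10 times the organism count killing 100% of untreated mice in 4 days; standardized cultures suspended in 5% hog gastric mucin. Treated 0.5 h after infection, again at 4.0 h and at 24 h. PD50 (50% protective dose) calculated by probit method.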
# [2] = tested on: Pasteurella multocida; assay: Antimicrobial activity against Pasteurella multocida infected in mouse compound administered orally at 0.5 hr, 4 hrs and 24 hrs post infection; conditions: po, read-out: PD50
# In short: (§2)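 Infections in male and female mice (11–13 g), given intraperitoneally at one to ten times the inoculum lethal to all nonmedicated mice within 4 days. Standardized cultures were suspended in brain-heart infusion broth. Doses were given at 0.5, 4.0 and 24 h post-infection. The 50% protective dose was derived by probit analysis.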
# [3] = tested on: Pasteurella multocida; assay: Antimicrobial activity against Pasteurella multocida measured after overnight incubation by susceptibility test
# In short: (§3)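 MIC by agar dilution: about 10^4 organisms applied with a replicating device onto brain-heart infusion agar holding twofold dilutions of drug; plates incubated overnight at 37 °C under anaerobic conditions (Gas Pak environment); MIC read as lowest inhibiting concentration.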
# [4] = tested on: Streptococcus pyogenes; assay: Antimicrobial activity against Streptococcus pyogenes infected in mouse compound administered subcutaneously at 0.5 hr, 4 hrs and 24 hrs post infection; conditions: sc, read-out: PD50; in short: as §2
# [5] = tested on: Streptococcus pyogenes; assay: Antimicrobial activity against Streptococcus pyogenes measured after overnight incubation by susceptibility test; in short: as §3
# [6] = tested on: Pasteurella multocida; assay: Antimicrobial activity against Pasteurella multocida infected in mouse compound administered subcutaneously at 0.5 hr, 4 hrs and 24 hrs post infection; conditions: sc, read-out: PD50; in short: as §2
# [7] = tested on: Salmonella enterica; assay: Antimicrobial activity against Salmonella choleraesuis measured after overnight incubation by susceptibility test
# In short: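 MIC by agar dilution: about 10^4 organisms applied with a replicating device onto brain-heart infusion agar containing twofold dilutions of the quinoxaline 1,4-dioxide; incubated overnight at 37 °C under anaerobic conditions (Gas Pak).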
# [8] = tested on: Salmonella enterica; assay: Antimicrobial activity against Salmonella choleraesuis infected in mouse compound administered subcutaneously at 0.5 hr, 4 hrs and 24 hrs post infection; conditions: sc, read-out: PD50; in short: as §1
# [9] = tested on: Salmonella enterica; assay: Antimicrobial activity against Salmonella choleraesuis infected in mouse compound administered orally at 0.5 hr, 4 hrs and 24 hrs post infection; conditions: po, read-out: PD50; in short: as §1
# [10] = tested on: Escherichia coli; assay: Antimicrobial activity against Escherichia coli measured after overnight incubation by susceptibility test; in short: as §3
# [11] = tested on: Streptococcus pyogenes; assay: Antimicrobial activity against Streptococcus pyogenes infected in mouse compound administered orally at 0.5 hr, 4 hrs and 24 hrs post infection; conditions: po, read-out: PD50; in short: as §2
# [12] = tested on: Escherichia coli; assay: Antimicrobial activity against Escherichia coli infected in mouse compound administered subcutaneously at 0.5 hr, 4 hrs and 24 hrs post infection; conditions: sc, read-out: PD50; in short: as §1
# [13] = tested on: Pasteurella multocida; assay: Ratio of PD50 for Pasteurella multocida infected in po dosed mouse to PD50 for Pasteurella multocida infected in sc dosed mouse
# [14] = tested on: Escherichia coli; assay: Ratio of PD50 for Escherichia coli infected in po dosed mouse to PD50 for Escherichia coli infected in sc dosed mouse
# [15] = tested on: Salmonella enterica; assay: Ratio of PD50 for Salmonella choleraesuis infected in po dosed mouse to PD50 for Salmonella choleraesuis infected in sc dosed mouse
# [16] = tested on: Streptococcus pyogenes; assay: Ratio of PD50 for Streptococcus pyogenes infected in po dosed mouse to PD50 for Streptococcus pyogenes infected in sc dosed mouse
SMILES,ED50 [1] [mg/kg],ED50 [2] [mg/kg],MIC [3] [µg/mL],ED50 [4] [mg/kg],MIC [5] [µg/mL],ED50 [6] [mg/kg],MIC [7] [µg/mL],ED50 [8] [mg/kg],ED50 [9] [mg/kg],MIC [10] [µg/mL],ED50 [11] [mg/kg],ED50 [12] [mg/kg],Ratio [13],Ratio [14],Ratio [15],Ratio [16]
CC(=O)c1ccc2c(c1)[n+]([O-])c(C)c(C(N)=O)[n+]2[O-],12.6,13.6,0.39,54,0.19,11.7,0.39,7.6,9.9,0.39,70,10.9,,,,
CC(=O)c1ccc2c(c1)[n+]([O-])c(C(N)=O)c(C)[n+]2[O-],13,12.7,0.19,9.2,0.39,7.7,0.19,4.5,9.1,0.39,15,5.6,2,2,2,2
